Assay results as given in ChEMBL document CHEMBL3808334, “Synthesis and in vitro evaluation of novel triazine analogues as anticancer agents and their interaction studies with bovine serum albumin” (Eur J Med Chem, 2016).

Experiments:
ACHN [1] = experiment: Growth inhibition of human ACHN cells assessed as cell growth at 10^-4 M incubated for 48 hrs by sulforhodamine B assay; type: functional; settings: read-out: Activity
In short: (§1)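 Five-dose assay: five concentrations from 10-fold or ½-log serial dilutions. Cells are plated at 5,000–40,000 per well according to doubling time, grown 24 h, then exposed 48 h at 37 °C, 5% CO₂. Fixed with cold 50% TCA (final addition) for 60 min at 4 °C and stained with 0.4% SRB in 1% acetic acid. Bound dye is solubilized in 10 mM Tris base and read at 515 nm. GI₅₀ is where [(Ti−Tz)/(C−Tz)]×100 = 50, with a time-zero plate as Tz.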

SN12C = experiment: Growth inhibition of human SN12C cells assessed as cell growth at 10^-5 M incubated for 48 hrs by sulforhodamine B assay; type: functional; settings: read-out: Activity
[2] = Growth inhibition of human BT549 cells assessed as cell growth at 10^-5 M incubated for 48 hrs by sulforhodamine B assay; type: functional; settings: BT-549, 48 h, read-out: Activity; in short: as §1
[3] = Growth inhibition of human PC3 cells assessed as cell growth at 10^-6 M incubated for 48 hrs by sulforhodamine B assay; type: functional; settings: PC-3, 48 h, read-out: Activity
Albumin = Albumin (Bos taurus, UniProt P02769); experiment: Binding affinity to bovine serum albumin assessed as binding constant in absorption spectra by Benesie-Hildebrand plot analysis; type: ADME; settings: cattle, isolated protein
Chain of Albumin (P02769 whole entry): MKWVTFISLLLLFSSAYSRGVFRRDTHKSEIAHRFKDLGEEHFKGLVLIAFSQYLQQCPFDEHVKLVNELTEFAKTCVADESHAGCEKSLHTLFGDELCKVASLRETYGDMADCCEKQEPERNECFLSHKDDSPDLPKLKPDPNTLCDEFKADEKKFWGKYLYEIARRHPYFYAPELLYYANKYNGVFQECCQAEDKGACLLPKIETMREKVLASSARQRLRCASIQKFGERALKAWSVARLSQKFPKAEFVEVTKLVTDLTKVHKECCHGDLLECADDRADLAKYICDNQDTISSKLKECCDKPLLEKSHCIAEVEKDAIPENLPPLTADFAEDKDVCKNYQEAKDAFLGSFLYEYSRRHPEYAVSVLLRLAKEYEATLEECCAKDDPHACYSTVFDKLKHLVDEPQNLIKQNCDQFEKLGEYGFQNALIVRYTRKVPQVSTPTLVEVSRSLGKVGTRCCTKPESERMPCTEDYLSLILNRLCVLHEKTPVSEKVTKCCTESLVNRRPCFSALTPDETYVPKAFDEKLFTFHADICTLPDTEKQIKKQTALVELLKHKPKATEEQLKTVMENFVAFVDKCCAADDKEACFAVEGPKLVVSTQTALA
In short: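 BSA, 10 µM, in 0.1 M phosphate buffer pH 7.4, titrated with compound (0–20 µM per the figure; diluted from 10⁻³ mol L⁻¹ DMSO stocks). Run at 300 K in a 1 cm quartz cell. UV spectra taken 200–800 nm after 5 min equilibration; fluorescence excited at 280 nm, emission 351 nm, slit 10 nm. K is the intercept/slope ratio of a linear fit of 1/(A₀−A) or 1/(F₀−F) vs 1/[compound].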

NCI-H23 [4] = experiment: Growth inhibition of human NCI-H23 cells assessed as cell growth at 10^-4 M incubated for 48 hrs by sulforhodamine B assay; type: functional; settings: NCI-H23, 48 h, read-out: Activity
ACHN [5] = experiment: Growth inhibition of human ACHN cells incubated for 48 hrs by sulforhodamine B assay; type: functional; in short: as §1
NCI/ADR-RES = experiment: Growth inhibition of human NCI/ADR-RES cells assessed as cell growth at 10^-8 M incubated for 48 hrs by sulforhodamine B assay; type: functional; settings: read-out: Activity
[6] = Growth inhibition of human HOP62 cells assessed as cell growth at 10^-6 M incubated for 48 hrs by sulforhodamine B assay; type: functional; settings: HOP-62, 48 h, read-out: Activity
[7] = Growth inhibition of human COLO205 cells assessed as cell growth at 10^-7 M incubated for 48 hrs by sulforhodamine B assay; type: functional; settings: COLO 205, 48 h, read-out: Activity
In short: (§2)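 Cells seeded at 5,000–40,000/well according to doubling time and preincubated 24 h at 37 °C, 5% CO2. Time-zero plates were TCA-fixed. DMSO concentrate was diluted in medium with 50 µg/ml gentamicin to give five concentrations (10-fold or ½ log steps), then exposed 48 h. Cells were TCA-fixed, stained with 0.4% SRB and read at 515 nm. Percent growth was taken against time-zero and control; GI50, TGI and LC50 derived.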

[8] = Growth inhibition of human OVCAR5 cells assessed as cell growth at 10^-7 M incubated for 48 hrs by sulforhodamine B assay; type: functional; settings: OVCAR-5, 48 h, read-out: Activity
[9] = Growth inhibition of human SF295 cells assessed as cell growth at 10 uM incubated for 48 hrs by sulforhodamine B assay; type: functional; settings: SF-295, 48 h, read-out: Activity
NCI-H23 [10] = experiment: Growth inhibition of human NCI-H23 cells assessed as cell growth at 10 uM incubated for 48 hrs by sulforhodamine B assay; type: functional; settings: NCI-H23, 48 h, read-out: Activity
MDA-MB-468 = experiment: Growth inhibition of human MDA-MB-468 cells assessed as cell growth at 10^-8 M incubated for 48 hrs by sulforhodamine B assay; type: functional; settings: MDA-MB-468, 48 h, read-out: Activity
[11] = Growth inhibition of human BT549 cells assessed as cell growth at 10^-8 M incubated for 48 hrs by sulforhodamine B assay; type: functional; settings: BT-549, 48 h, read-out: Activity; in short: as §1
Malme-3M = experiment: Growth inhibition of human MALME-3M cells assessed as cell growth at 10 uM incubated for 48 hrs by sulforhodamine B assay; type: functional; settings: read-out: Activity
HT-29 = experiment: Growth inhibition of human HT-29 cells assessed as cell growth at 10^-8 M incubated for 48 hrs by sulforhodamine B assay; type: functional; settings: HT-29, 48 h, read-out: Activity
MDA-MB-435 = experiment: Growth inhibition of human MDA-MB-435 cells incubated for 48 hrs by sulforhodamine B assay; type: functional; settings: MDA-MB-435, 48 h
In short: (§3)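 Cells were plated at 5,000–40,000 per well according to doubling time and preincubated 24 h at 37 °C in 5% CO2; time-zero plates were then TCA-fixed. Five concentrations (10-fold or ½-log dilutions, DMSO stock) were incubated 48 h. Cells were TCA-fixed, stained with 0.4% SRB and read at 515 nm. GI50 was taken where [(Ti−Tz)/(C−Tz)]×100 = 50.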

NCI-H460 = experiment: Growth inhibition of human NCI-H460 cells assessed as cell growth at 10^-7 M incubated for 48 hrs by sulforhodamine B assay; type: functional; settings: NCI-H460, 48 h, read-out: Activity
[12] = Growth inhibition of human MOLT4 cells assessed as cell growth at 10^-5 M incubated for 48 hrs by sulforhodamine B assay; type: functional; settings: MOLT-4, 48 h, read-out: Activity
SR = experiment: Growth inhibition of human SR cells assessed as cell growth at 10^-6 M incubated for 48 hrs by sulforhodamine B assay; type: functional; settings: read-out: Activity
[13] = Growth inhibition of human Caki1 cells assessed as cell growth at 10^-6 M incubated for 48 hrs by sulforhodamine B assay; type: functional; settings: CAKI-1, 48 h, read-out: Activity; in short: as §2
K562 = experiment: Growth inhibition of human K562 cells assessed as cell growth at 10 uM incubated for 48 hrs by sulforhodamine B assay; type: functional; settings: K562, 48 h, read-out: Activity
[14] = Growth inhibition of human RXF393 cells assessed as cell growth at 10^-5 M incubated for 48 hrs by sulforhodamine B assay; type: functional; settings: RXF 393, 48 h, read-out: Activity
NCI-H322M = experiment: Growth inhibition of human NCI-H322M cells assessed as cell growth at 10^-8 M incubated for 48 hrs by sulforhodamine B assay; type: functional; settings: read-out: Activity
[15] = Growth inhibition of human OVCAR5 cells incubated for 48 hrs by sulforhodamine B assay; type: functional; settings: OVCAR-5, 48 h; in short: as §3
[16] = read-out: LC50 (the source's name)
[17] = read-out: pLC50 (the source's name) (converted)

## Clc1ccc(-c2nc(Nc3ccc(-c4nc5ccccc5[nH]4)cc3)nc(N3CCOCC3)n2)cc1
ACHN [1]
  growth at 100 µM: -30%
SN12C
  growth at 10 µM: -77%
[2]
  growth at 10 µM: -66%
[3]
  growth at 1 µM: 13%
Albumin
  K: 1 ×10⁵ /M
NCI-H23 [4]
  growth at 100 µM: -27%
ACHN [5]; read-out: GI50
  GI50: 1050 nM
ACHN [5]; read-out: TGI
  TGI: 2380 nM
ACHN [5]; read-out: pGI50 (converted)
  GI50: 1050 nM
ACHN [5]; read-out: pTGI (converted)
  TGI: 2400 nM
NCI/ADR-RES
  growth at 0.01 µM: 98%
[6]
  growth at 1 µM: 72%
[7]
  growth at 0.1 µM: 95%
[8]
  growth at 0.1 µM: 92%
[9]
  growth at 10 µM: -94.4%
NCI-H23 [10]
  growth at 10 µM: -83.4%
MDA-MB-468
  growth at 0.01 µM: 99%
[11]
  growth at 0.01 µM: 96%
Malme-3M
  growth at 10 µM: -73.4%
HT-29
  growth at 0.01 µM: 104%
MDA-MB-435; read-out: GI50
  GI50: 596 nM
MDA-MB-435; read-out: TGI
  TGI: 1860 nM
MDA-MB-435; read-out: pGI50 (converted)
  GI50: 603 nM
MDA-MB-435; read-out: pTGI (converted)
  TGI: 1860 nM
NCI-H460
  growth at 0.1 µM: 100%
[12]
  growth at 10 µM: -72%
SR
  growth at 1 µM: -19%
[13]
  growth at 1 µM: 76%
K562
  growth at 10 µM: -100%
[14]
  growth at 10 µM: -79%
NCI-H322M
  growth at 0.01 µM: 96%
[15]; read-out: GI50
  GI50: 505 nM
[15]; read-out: TGI
  TGI: 1940 nM
[15]; read-out: pGI50 (converted)
  GI50: 501 nM
[15]; read-out: pTGI (converted)
  TGI: 1950 nM

## c1ccc2[nH]c(-c3ccc(Nc4nc(N5CCCCC5)nc(N5CCOCC5)n4)cc3)nc2c1
ACHN [1]
  growth at 100 µM: 1%
SN12C
  growth at 10 µM: 32%
[2]
  growth at 10 µM: -35%
[3]
  growth at 1 µM: 101%
Albumin
  K: 9.7 ×10⁴ /M
NCI-H23 [4]
  growth at 100 µM: -26%
ACHN [5]; read-out: GI50
  GI50: 3140 nM
ACHN [5]; [16]
  CC50: > 100000 nM
ACHN [5]; read-out: TGI
  TGI: > 100000 nM
ACHN [5]; read-out: pGI50 (converted)
  GI50: 3160 nM
ACHN [5]; [17]
  CC50: > 100000 nM
ACHN [5]; read-out: pTGI (converted)
  TGI: > 100000 nM
NCI/ADR-RES
  growth at 0.01 µM: 99%
[6]
  growth at 1 µM: 90%
[7]
  growth at 0.1 µM: 104%
[8]
  growth at 0.1 µM: 100%
[9]
  growth at 10 µM: -51.4%
NCI-H23 [10]
  growth at 10 µM: 19.7%
MDA-MB-468
  growth at 0.01 µM: 104%
[11]
  growth at 0.01 µM: 94%
Malme-3M
  growth at 10 µM: -50.2%
HT-29
  growth at 0.01 µM: 105%
MDA-MB-435; read-out: GI50
  GI50: 2060 nM
MDA-MB-435; [16]
  CC50: > 100000 nM
MDA-MB-435; read-out: TGI
  TGI: 4590 nM
MDA-MB-435; read-out: pGI50 (converted)
  GI50: 2040 nM
MDA-MB-435; [17]
  CC50: > 100000 nM
MDA-MB-435; read-out: pTGI (converted)
  TGI: 4570 nM
NCI-H460
  growth at 0.1 µM: 98%
[12]
  growth at 10 µM: -11%
SR
  growth at 1 µM: 44%
[13]
  growth at 1 µM: 87%
K562
  growth at 10 µM: -6.74%
[14]
  growth at 10 µM: -43%
NCI-H322M
  growth at 0.01 µM: 90%
[15]; read-out: GI50
  GI50: 4060 nM
[15]; [16]
  CC50: > 100000 nM
[15]; read-out: TGI
  TGI: 29300 nM
[15]; read-out: pGI50 (converted)
  GI50: 4070 nM
[15]; [17]
  CC50: > 100000 nM
[15]; read-out: pTGI (converted)
  TGI: 29500 nM
